Source: ChEMBL document CHEMBL1147076, “Antitumor activity of MLN8054, an orally active small-molecule inhibitor of Aurora A kinase” (Proc Natl Acad Sci U S A, 2007)
Activity calls are given as the source filed them. The rule behind the calls is not given here.

Key:
PC-3 [1] = assay: Cell cycle arrest in human PC3 cells by accumulation at G2/M phase at 1 uM after 48 hrs by flow cytometry relative to control; format: functional
Procedure, shortened: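 DNA content profiles by flow cytometry of PC-3 prostate tumor cells exposed to drug diluted in DMSO for 24 or 48 h. Phase distribution was compared with DMSO-treated control cells.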

[2] = molecular target: Serine/threonine-protein kinase PLK3 (Homo sapiens) (UniProt Q9H4B4); assay: Activity of human Plk3 kinase at 1 uM
Procedure, shortened: (§1)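 Single-concentration screen across a 226-kinase panel run by an outside provider; test compound at 1 μM with 10 μM ATP in every assay. Other conditions not detailed.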

PC-3 [3] = assay: Induction of apoptosis in human PC3 cells assessed as PARP cleavage at 1 uM after 24 hrs by Western blot method; format: functional, cell-based
[4] = molecular target: Calcium/calmodulin-dependent protein kinase type II subunit gamma (Homo sapiens) (UniProt Q13555); assay: Activity of human CaMK2gamma kinase at 1 uM
Procedure, shortened: (§2)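 Single-point kinase profiling: each kinase in a 226-kinase panel tested with compound at 1 μM and ATP at 10 μM in every assay, run by an external screening service.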

[5] = molecular target: Serine/threonine-protein kinase 3 (Homo sapiens) (UniProt Q13188); assay: Activity of human MST2 kinase at 1 uM
PC-3 [6] = assay: Cell cycle arrest in human PC3 cells by accumulation at >4N phase at 1 uM after 48 hrs by flow cytometry relative to control; format: functional
[7] = molecular target: Dual specificity mitogen-activated protein kinase kinase 4 (Mus musculus) (UniProt P47809); assay: Activity of mouse MKK4 kinase at 1 uM
Procedure, shortened: (§3)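 Single-point screen in a 226-kinase panel run by an outside service. Test compound at 1 μM with ATP at 10 μM in every assay. Other assay conditions are not given.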

[8] = molecular target: Death-associated protein kinase 1 (Homo sapiens) (UniProt P53355); assay: Activity of human DAPK1 kinase at 1 uM; procedure, shortened: as §2
[9] = Plasma concentration in human HCT116 cells xenografted in mouse at 30 mg/kg, po after 24 hrs; format: ADME, organism-based, HCT-116; parameters: dose 30 mg/kg, route oral
[10] = molecular target: Serine/threonine-protein kinase BRSK2 (Homo sapiens) (UniProt Q8IWQ3); assay: Activity of human BrSK2 kinase at 1 uM
[11] = molecular target: Rho-associated protein kinase 1 (Homo sapiens) (UniProt Q13464); assay: Activity of human ROCK1 kinase at 1 uM; procedure, shortened: as §3
[12] = molecular target: Tyrosine-protein kinase Yes (Homo sapiens) (UniProt P07947); assay: Inhibition of Yes kinase at 1 uM
Procedure, shortened: (§4)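 Single-point screen within a 226-kinase panel, with compound at 1 μM and ATP at 10 μM in all assays.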

[13] = molecular target: Serine/threonine-protein kinase pim-2 (Homo sapiens) (UniProt Q9P1W9); assay: Activity of human Pim2 kinase at 1 uM; procedure, shortened: as §3
[14] = molecular target: Serine/threonine-protein kinase Nek2 (Homo sapiens) (UniProt P51955); assay: Activity of human NEK2 kinase at 1 uM
[15] = molecular target: Vascular endothelial growth factor receptor 3 (Homo sapiens) (UniProt P35916); assay: Activity of human Flt4 kinase at 1 uM; procedure, shortened: as §2
PC-3 [16] = assay: Antitumor activity against human PC3 cells xenografted into athymic nude NCR nu/nu mouse at 10 mg/kg, po BID after 21 days relative to control; format: functional
Procedure, shortened: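 Oral dosing for 21 days in 10% hydroxypropyl-β-cyclodextrin/5% sodium bicarbonate. Caliper volumes, L × W2 × 0.5. TGI = (Δcontrol − Δtreated average volume) × 100/Δcontrol.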

[17] = molecular target: MAP kinase-activated protein kinase 5 (Homo sapiens) (UniProt Q8IW41); assay: Activity of human PRAK kinase at 1 uM; procedure, shortened: as §3
MCF7 = assay: Antiproliferative activity against human MCF7 cells after 96 hrs by BrdU cell proliferation ELISA; format: functional, cell-based; settings: MCF7, 96 h
Procedure, shortened: (§5)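 BrdU incorporation proliferation assay on cultured human tumor lines; IC50 values derived from growth inhibition.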

[18] = molecular target: Tyrosine-protein kinase receptor TYRO3 (Homo sapiens) (UniProt Q06418); assay: Activity of human Rse kinase at 1 uM; procedure, shortened: as §1
[19] = molecular target: Tyrosine-protein kinase Lyn (Mus musculus) (UniProt P25911); assay: Activity of mouse Lyn kinase at 1 uM; procedure, shortened: as §3
Homo sapiens = organism: Homo sapiens; assay: Activity of human CaMK1 kinase at 1 uM
[20] = molecular target: Serine/threonine-protein kinase MRCK beta (Homo sapiens) (UniProt Q9Y5S2); assay: Activity of human MRCKbeta kinase at 1 uM
[21] = molecular target: Tyrosine-protein kinase CSK (Homo sapiens) (UniProt P41240); assay: Activity of human CSK kinase at 1 uM; procedure, shortened: as §2
[22] = Inhibition of Abl kinase at 1 uM
[23] = molecular target: Serine/threonine-protein kinase Nek6 (Homo sapiens) (UniProt Q9HC98); assay: Activity of human NEK6 kinase at 1 uM; procedure, shortened: as §3
[24] = molecular target: Tyrosine-protein kinase receptor UFO (Homo sapiens) (UniProt P30530); assay: Inhibition of Axl kinase at 1 uM; procedure, shortened: as §4
[25] = molecular target: Homeodomain-interacting protein kinase 3 (Homo sapiens) (UniProt Q9H422); assay: Activity of human HIPK3 kinase at 1 uM
[26] = molecular target: Ephrin type-B receptor 1 (Homo sapiens) (UniProt P54762); assay: Inhibition of EphB1 kinase at 1 uM; procedure, shortened: as §4
[27] = molecular target: Glycogen synthase kinase-3 alpha (Homo sapiens) (UniProt P49840); assay: Activity of human GSK3-alpha kinase at 1 uM
[28] = molecular target: Protein kinase C epsilon type (Homo sapiens) (UniProt Q02156); assay: Activity of human PKCepsilon kinase at 1 uM; procedure, shortened: as §2
[29] = molecular target: LIM domain kinase 1 (Homo sapiens) (UniProt P53667); assay: Activity of human LIMK1 kinase at 1 uM
SK-OV-3 = assay: Antiproliferative activity against human SKOV3 cells after 96 hrs by BrdU cell proliferation ELISA; format: functional, cell-based; settings: SK-OV-3, 96 h
[30] = molecular target: Serine/threonine-protein kinase N2 (Homo sapiens) (UniProt Q16513); assay: Activity of human PRK2 kinase at 1 uM; procedure, shortened: as §3
NCI-H460 = assay: Antiproliferative activity against human H460 cells after 96 hrs by BrdU cell proliferation ELISA; format: functional, cell-based; settings: NCI-H460, 96 h; procedure, shortened: as §5
[31] = molecular target: Serine/threonine-protein kinase Chk1 (Homo sapiens) (UniProt O14757); assay: Activity of human CHK1 kinase at 1 uM; procedure, shortened: as §2
[32] = molecular target: Casein kinase I homolog 1 (Saccharomyces cerevisiae S288c) (UniProt P23291); assay: Activity of Saccharomyces cerevisiae CK1 kinase at 1 uM
[33] = molecular target: Maternal embryonic leucine zipper kinase (Homo sapiens) (UniProt Q14680); assay: Activity of human MELK kinase at 1 uM; procedure, shortened: as §2
Bos taurus = organism: Bos taurus; assay: Activity of bovine PKA kinase at 1 uM
[34] = molecular target: Ephrin type-A receptor 3 (Homo sapiens) (UniProt P29320); assay: Activity of human EphA3 kinase at 1 uM
[35] = molecular target: SRSF protein kinase 3 (Homo sapiens) (UniProt Q9UPE1); assay: Activity of human MSSK1 kinase at 1 uM
SW480 = assay: Antiproliferative activity against human SW480 cells after 96 hrs by BrdU cell proliferation ELISA; format: functional, cell-based; settings: SW480, 96 h; procedure, shortened: as §5

Sequence of Protein kinase C epsilon type (Homo sapiens) (Q02156 whole entry, the tested form may be a part): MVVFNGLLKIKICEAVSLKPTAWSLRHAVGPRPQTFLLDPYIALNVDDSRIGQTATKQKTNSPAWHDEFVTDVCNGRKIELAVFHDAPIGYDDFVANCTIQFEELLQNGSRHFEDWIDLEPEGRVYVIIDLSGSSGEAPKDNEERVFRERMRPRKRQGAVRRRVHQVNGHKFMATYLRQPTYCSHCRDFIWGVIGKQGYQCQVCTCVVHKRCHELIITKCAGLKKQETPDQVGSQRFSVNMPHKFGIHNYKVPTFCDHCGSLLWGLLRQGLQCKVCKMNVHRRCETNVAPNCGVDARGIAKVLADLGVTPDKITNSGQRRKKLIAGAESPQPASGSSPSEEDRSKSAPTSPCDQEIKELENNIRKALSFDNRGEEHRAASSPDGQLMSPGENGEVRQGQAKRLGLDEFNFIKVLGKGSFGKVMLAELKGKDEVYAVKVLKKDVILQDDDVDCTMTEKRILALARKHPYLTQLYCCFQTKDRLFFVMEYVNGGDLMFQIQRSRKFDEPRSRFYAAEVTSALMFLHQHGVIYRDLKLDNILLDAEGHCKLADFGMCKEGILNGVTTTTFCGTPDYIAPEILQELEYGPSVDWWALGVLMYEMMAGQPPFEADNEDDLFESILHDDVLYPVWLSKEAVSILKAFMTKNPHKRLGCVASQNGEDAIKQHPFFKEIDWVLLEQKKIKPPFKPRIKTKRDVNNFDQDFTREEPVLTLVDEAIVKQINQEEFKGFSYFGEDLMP
Sequence of Serine/threonine-protein kinase BRSK2 (Homo sapiens) (Q8IWQ3 whole entry): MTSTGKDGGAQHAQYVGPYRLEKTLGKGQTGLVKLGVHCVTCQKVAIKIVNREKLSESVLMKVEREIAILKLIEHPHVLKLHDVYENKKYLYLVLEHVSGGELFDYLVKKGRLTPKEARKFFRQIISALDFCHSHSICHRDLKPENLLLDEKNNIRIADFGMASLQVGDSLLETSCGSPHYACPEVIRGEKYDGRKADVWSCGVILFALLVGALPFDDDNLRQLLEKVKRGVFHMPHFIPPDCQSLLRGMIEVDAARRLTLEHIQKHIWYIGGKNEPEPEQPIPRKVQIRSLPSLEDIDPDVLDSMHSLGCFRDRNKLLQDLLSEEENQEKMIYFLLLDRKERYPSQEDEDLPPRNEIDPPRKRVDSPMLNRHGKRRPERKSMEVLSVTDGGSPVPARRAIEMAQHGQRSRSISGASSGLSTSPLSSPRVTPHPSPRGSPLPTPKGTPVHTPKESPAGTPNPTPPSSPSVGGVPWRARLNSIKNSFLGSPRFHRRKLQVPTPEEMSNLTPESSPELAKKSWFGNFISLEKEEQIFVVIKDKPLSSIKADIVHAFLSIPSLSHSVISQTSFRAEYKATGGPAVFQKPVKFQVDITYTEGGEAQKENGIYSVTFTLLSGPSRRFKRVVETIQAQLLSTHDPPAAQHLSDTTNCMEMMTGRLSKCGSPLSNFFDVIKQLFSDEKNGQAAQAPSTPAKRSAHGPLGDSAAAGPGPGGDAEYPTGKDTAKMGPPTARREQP
Sequence of Dual specificity mitogen-activated protein kinase kinase 4 (Mus musculus) (P47809 whole entry): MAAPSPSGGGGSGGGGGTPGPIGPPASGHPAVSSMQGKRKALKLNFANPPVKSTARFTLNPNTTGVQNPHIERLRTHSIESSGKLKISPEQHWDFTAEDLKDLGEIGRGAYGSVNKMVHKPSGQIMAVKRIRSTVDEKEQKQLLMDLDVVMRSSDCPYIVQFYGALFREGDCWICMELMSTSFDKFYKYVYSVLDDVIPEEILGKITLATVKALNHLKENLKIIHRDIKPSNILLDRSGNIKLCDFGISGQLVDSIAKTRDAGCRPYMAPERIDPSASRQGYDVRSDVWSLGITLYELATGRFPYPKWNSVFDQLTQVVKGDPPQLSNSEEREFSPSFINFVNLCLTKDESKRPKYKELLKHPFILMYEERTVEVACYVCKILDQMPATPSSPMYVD
Sequence of Tyrosine-protein kinase Lyn (Mus musculus) (P25911 whole entry): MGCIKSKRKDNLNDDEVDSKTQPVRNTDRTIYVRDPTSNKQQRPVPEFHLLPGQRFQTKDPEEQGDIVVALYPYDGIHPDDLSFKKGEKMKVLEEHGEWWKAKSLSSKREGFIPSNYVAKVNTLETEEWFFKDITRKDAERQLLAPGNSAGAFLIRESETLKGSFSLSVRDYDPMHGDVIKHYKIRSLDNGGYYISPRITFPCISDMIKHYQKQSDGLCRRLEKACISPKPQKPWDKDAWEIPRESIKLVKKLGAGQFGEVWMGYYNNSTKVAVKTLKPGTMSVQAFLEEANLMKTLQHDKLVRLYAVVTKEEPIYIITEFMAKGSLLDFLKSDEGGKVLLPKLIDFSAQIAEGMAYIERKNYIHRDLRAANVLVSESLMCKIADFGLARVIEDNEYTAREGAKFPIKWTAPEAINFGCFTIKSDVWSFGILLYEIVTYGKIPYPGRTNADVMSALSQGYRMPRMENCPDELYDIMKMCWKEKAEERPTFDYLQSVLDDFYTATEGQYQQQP
Sequence of Serine/threonine-protein kinase Nek2 (Homo sapiens) (P51955 whole entry): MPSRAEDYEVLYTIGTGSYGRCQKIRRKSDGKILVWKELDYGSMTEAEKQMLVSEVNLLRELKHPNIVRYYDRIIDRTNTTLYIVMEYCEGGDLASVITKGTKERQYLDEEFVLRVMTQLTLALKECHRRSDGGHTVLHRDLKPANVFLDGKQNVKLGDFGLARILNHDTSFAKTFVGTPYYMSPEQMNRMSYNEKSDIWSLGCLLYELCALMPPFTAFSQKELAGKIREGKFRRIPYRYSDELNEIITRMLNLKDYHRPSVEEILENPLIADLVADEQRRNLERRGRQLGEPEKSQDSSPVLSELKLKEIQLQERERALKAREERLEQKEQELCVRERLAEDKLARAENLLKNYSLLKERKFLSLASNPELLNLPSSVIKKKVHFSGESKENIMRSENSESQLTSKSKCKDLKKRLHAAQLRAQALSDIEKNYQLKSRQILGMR
Sequence of Homeodomain-interacting protein kinase 3 (Homo sapiens) (Q9H422 whole entry, looked up): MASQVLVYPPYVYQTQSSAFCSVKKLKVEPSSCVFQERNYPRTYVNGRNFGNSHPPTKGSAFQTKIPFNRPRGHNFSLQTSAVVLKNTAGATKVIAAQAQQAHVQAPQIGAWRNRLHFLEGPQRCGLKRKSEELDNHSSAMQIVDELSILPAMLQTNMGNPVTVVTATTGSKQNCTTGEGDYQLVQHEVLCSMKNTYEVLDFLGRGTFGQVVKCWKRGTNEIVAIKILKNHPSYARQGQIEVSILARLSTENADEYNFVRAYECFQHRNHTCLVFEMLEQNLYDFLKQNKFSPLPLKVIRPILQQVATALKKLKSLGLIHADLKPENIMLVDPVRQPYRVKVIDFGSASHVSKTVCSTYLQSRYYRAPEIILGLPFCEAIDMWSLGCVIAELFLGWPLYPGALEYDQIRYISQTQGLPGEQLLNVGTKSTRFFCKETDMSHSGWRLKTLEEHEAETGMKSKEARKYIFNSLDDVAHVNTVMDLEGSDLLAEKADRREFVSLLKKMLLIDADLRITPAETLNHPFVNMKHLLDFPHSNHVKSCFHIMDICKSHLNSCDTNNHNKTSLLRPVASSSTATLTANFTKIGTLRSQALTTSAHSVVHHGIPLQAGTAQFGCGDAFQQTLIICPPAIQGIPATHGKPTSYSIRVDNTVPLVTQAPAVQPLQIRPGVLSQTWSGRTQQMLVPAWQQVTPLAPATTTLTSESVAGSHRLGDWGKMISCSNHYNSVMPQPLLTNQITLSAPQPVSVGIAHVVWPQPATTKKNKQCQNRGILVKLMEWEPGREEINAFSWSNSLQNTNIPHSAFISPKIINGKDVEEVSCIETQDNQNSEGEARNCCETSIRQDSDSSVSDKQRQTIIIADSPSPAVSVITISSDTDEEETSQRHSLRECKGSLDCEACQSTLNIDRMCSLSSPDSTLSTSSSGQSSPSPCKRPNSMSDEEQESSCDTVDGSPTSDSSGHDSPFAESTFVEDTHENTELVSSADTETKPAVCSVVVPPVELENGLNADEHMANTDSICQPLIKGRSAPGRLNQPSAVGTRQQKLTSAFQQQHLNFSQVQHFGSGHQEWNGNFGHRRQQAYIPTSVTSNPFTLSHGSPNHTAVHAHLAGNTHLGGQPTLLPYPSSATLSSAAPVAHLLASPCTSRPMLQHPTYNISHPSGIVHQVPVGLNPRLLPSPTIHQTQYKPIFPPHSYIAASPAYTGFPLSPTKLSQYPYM
Sequence of LIM domain kinase 1 (Homo sapiens) (P53667 whole entry, looked up, the tested form may be a part): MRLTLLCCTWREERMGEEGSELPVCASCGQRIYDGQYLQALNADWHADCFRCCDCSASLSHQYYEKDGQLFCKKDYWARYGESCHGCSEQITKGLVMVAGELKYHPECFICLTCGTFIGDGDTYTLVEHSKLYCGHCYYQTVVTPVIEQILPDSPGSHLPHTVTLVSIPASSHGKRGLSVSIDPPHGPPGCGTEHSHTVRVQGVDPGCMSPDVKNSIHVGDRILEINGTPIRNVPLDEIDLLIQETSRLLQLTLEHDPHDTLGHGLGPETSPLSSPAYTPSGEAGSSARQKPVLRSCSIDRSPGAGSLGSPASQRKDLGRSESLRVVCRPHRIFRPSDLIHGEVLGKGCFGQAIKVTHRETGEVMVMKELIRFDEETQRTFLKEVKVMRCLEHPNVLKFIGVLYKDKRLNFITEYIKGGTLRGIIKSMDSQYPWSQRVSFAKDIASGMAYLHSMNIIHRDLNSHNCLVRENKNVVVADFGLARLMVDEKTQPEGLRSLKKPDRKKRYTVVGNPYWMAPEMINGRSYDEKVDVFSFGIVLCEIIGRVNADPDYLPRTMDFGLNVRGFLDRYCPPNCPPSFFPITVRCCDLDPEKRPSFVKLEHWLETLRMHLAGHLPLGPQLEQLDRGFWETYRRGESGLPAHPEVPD
Sequence of Serine/threonine-protein kinase pim-2 (Homo sapiens) (Q9P1W9 whole entry, looked up): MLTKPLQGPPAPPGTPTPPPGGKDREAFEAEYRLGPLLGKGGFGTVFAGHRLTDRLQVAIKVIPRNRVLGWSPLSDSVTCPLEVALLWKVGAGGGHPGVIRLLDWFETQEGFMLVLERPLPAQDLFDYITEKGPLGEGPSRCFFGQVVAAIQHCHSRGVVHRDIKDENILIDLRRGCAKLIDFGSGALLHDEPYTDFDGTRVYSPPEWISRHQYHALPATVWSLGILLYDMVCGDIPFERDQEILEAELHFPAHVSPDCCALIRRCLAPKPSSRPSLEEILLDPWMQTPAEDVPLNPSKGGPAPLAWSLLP

- Activity [2]: 105%
- Activity [4]: 112%
- Activity [5]: 100%
- Activity [7]: 120%
- concentration at 24 h [9]: 400 nM
- Activity [10]: 99%
- Activity [11]: 120%
- inhibition [12]: 80%
- Activity [13]: 101%
- Activity [14]: 110%
- Activity [15]: 6%
- Activity [17]: 110%
- IC50 (MCF7): 670 nM
- Activity [18]: 56%
- Activity [19]: 52%
- Activity (Homo sapiens): 98%
- Activity [20]: 107%
- Activity [21]: 105%
- inhibition [22]: 76%
- Activity [23]: 92%
- inhibition [24]: 59%
- Activity [25]: 111%
- inhibition [26]: 65%
- Activity [27]: 110%
- Activity [28]: 123%
- Activity [29]: 110%
- IC50 (SK-OV-3): 530 nM
- Activity [30]: 90%
- IC50 (NCI-H460): 110 nM
- Activity [31]: 109%
- Activity [32]: 115%
- Activity [33]: 79%
- Activity (Bos taurus): 86%
- Activity [34]: 88%
- Activity [35]: 100%
- IC50 (SW480): 860 nM
Compound: O=C(O)c1ccc(Nc2ncc3c(n2)-c2ccc(Cl)cc2C(c2c(F)cccc2F)=NC3)cc1 [MLN-8054]
- Activity (PC-3 [1]): 59.8%
- Activity (PC-3 [3]): Active
- Activity (PC-3 [6]): 7%
- Activity [8]: 114%
- Activity (PC-3 [16]): 73%
